Laboratory results taken from ChEMBL document CHEMBL4251609, “Substrate-derived triazolo- and azapeptides as inhibitors of cathepsins K and S” (Eur J Med Chem, 2018).
Active and inactive are the calls of the source. The calls are words filed in the database; no cut-off is given here.

Assays:
[1] = biological target: Trypsin (Homo sapiens) (UniProt P07477+P07478+P35030); test: Inhibition of trypsin (unknown origin) incubated for 30 mins using Abz-Thr-Pro-Arg-Ser-Ala-Leu-Gln-EDDnp substrate; assay type: protein assay
[2] = organism: Homo sapiens; test: Inhibition of chymotrypsin (unknown origin) incubated for 30 mins using Abz-Thr-Pro-Phe-Ser-Gly-Gln-EDDnp substrate
[3] = biological target: T1, Neutrophil elastase (Homo sapiens) (UniProt P08246); test: Inhibition of human neutrophil elastase incubated for 30 mins using Abz-Ala-Pro-Glu-Glu-Ile-Met-Arg-Arg-Gln-(3-NO2-Tyr) substrate
T1 sequence (whole entry): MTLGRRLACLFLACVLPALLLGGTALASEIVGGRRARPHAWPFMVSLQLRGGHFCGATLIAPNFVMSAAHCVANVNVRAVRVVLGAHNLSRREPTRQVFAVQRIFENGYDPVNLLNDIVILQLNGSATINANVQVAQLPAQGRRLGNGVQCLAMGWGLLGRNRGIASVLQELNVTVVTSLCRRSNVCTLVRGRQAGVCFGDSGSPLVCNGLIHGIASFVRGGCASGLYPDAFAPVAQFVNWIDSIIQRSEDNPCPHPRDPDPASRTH

[4] = biological target: 72 kDa type IV collagenase (Homo sapiens) (UniProt P08253); test: Inhibition of human recombinant MMP-2 expressed in CHO cells incubated for 30 mins by Mca-Arg-Pro-Pro-Gly-Phe-Ser-Ala-Phe-Lys(Dnp) substrate; assay type: cell-based
72 kDa type IV collagenase (Homo sapiens), sequence (P08253 110-660 limits assumed): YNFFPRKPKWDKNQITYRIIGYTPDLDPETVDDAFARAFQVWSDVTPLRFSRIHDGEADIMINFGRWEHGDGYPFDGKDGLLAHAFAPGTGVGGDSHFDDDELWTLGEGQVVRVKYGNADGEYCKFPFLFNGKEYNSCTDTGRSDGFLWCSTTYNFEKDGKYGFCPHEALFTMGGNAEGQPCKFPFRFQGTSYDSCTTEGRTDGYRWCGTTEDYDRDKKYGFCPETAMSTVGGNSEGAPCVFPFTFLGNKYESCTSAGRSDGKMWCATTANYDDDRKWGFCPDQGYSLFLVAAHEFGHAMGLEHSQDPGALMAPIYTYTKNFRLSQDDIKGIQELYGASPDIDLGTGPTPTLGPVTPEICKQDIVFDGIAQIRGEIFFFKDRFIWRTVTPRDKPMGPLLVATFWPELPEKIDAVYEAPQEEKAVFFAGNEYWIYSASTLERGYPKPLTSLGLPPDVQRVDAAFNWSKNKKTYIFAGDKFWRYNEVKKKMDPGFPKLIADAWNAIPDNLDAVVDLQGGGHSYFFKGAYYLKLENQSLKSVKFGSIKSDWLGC

[5] = biological target: Cathepsin D (Homo sapiens) (UniProt P07339); test: Inhibition of human cathepsin D incubated for 30 mins using Mca-Gly-Lys-Pro-Ile-Leu-Phe-Phe-Arg-Leu-Lys(Dnp)-D-Arg-NH2 substrate
Cathepsin D (Homo sapiens), sequence (P07339 65-162 limits assumed): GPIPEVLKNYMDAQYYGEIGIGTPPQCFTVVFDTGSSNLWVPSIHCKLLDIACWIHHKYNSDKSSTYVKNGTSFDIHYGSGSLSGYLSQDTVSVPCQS
Cathepsin D (Homo sapiens), sequence (P07339 169-412 limits assumed): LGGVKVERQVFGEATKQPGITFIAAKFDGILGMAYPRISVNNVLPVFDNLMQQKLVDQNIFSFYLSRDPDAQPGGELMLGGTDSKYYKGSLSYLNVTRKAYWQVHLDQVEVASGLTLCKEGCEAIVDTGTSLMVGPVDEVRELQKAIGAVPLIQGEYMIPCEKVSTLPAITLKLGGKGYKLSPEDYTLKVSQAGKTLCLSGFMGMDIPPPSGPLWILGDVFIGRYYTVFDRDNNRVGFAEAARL

[6] = biological target: T2, Pro-cathepsin H (Homo sapiens) (UniProt P09668); test: Inhibition of human cathepsin H using fluorogenic AMC-derived peptide substrate assessed as reduction in residual activity preincubated for 30 mins followed by substrate addition
T2 sequence (whole entry): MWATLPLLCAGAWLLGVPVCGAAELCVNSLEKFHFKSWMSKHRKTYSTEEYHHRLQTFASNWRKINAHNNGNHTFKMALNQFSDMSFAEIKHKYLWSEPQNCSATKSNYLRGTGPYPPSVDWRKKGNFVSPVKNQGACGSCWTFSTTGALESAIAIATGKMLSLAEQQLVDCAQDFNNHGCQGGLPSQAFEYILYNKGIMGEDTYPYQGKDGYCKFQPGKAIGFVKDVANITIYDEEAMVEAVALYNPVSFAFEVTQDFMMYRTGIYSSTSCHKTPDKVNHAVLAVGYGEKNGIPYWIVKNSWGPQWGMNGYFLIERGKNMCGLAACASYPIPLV

[7] = biological target: Cathepsin B (Homo sapiens) (UniProt P07858); test: Inhibition of human cathepsin B
[8] = biological target: T3, Cathepsin K (Homo sapiens) (UniProt P43235); test: Inhibition of human cathepsin K using fluorogenic AMC-derived peptide substrate assessed as reduction in residual activity preincubated for 30 mins followed by substrate addition
T3 sequence (whole entry): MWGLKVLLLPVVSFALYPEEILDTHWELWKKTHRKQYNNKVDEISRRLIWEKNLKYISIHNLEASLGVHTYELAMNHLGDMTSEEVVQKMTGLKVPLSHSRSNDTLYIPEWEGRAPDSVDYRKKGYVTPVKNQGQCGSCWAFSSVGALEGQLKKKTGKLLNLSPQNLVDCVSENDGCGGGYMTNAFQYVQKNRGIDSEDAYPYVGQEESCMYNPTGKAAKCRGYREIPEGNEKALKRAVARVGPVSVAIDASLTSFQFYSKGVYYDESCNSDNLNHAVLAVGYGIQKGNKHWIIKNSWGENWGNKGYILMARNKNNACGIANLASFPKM

[9] = biological target: T4, Procathepsin L (Homo sapiens, UniProt P07711); test: Inhibition of human cathepsin L using fluorogenic AMC-derived peptide substrate assessed as reduction in residual activity preincubated for 30 mins followed by substrate addition
Target sequence in this assay (P07711 114-333 limits assumed): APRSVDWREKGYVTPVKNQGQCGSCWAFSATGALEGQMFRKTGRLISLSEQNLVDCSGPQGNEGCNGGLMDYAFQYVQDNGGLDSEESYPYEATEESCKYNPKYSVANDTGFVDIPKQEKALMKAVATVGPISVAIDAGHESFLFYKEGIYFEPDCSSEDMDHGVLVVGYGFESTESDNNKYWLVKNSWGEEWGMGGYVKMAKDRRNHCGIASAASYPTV

[10] = biological target: T5, Cathepsin S (Homo sapiens, UniProt P25774); test: Inhibition of human cathepsin S at 300 uM preincubated for 30 mins followed by Biot-(PEG)2-Ahx-LeuValGly-DMK addition measured after 1 hr by chemiluminescence assay
Target sequence in this assay (P25774 115-331 limits assumed): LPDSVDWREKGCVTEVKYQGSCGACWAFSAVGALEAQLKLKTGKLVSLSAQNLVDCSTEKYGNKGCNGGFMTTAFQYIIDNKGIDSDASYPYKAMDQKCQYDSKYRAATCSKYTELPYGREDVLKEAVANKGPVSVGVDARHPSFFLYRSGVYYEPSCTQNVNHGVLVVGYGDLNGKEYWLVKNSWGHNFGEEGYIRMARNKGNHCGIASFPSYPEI

[11] = biological target: T5, Cathepsin S; test: (§1) Reversible competitive inhibition of human cathepsin S using fluorogenic AMC-derived peptide substrate assessed as reduction in residual activity at pH 5.5 preincubated for 30 mins followed by substrate addition
In short: (§2)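 Ki values for cathepsin S determined at pH 5.5 and again at pH 7.4, a pH at which this enzyme stays stable and active, to compare the two conditions.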
Target sequence in this assay (P25774 115-331 limits assumed): as above

[12] = biological target: T5, Cathepsin S; test: Reversible inhibition of human cathepsin S at 300 uM in presence of excess Z-LR-AMC
Target sequence in this assay (P25774 115-331 limits assumed): as above

[13] = biological target: T5, Cathepsin S; test: as §1; conditions: read-out: Ki; in short: as §2
Target sequence in this assay (P25774 whole entry): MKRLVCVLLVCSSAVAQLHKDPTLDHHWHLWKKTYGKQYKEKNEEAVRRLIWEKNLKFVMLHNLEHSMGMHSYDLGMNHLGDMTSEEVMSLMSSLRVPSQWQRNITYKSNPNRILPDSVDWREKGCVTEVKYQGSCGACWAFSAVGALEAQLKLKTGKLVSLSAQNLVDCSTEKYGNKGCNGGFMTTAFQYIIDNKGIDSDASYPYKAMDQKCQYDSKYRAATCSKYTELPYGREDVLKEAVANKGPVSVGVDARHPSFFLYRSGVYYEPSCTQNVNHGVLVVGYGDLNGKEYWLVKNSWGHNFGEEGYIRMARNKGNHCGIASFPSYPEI

[14] = biological target: T5, Cathepsin S; test: Reversible competitive inhibition of human cathepsin S using fluorogenic AMC-derived peptide substrate assessed as reduction in residual activity at pH 7.4 preincubated for 30 mins followed by substrate addition; conditions: read-out: Ki; in short: as §2
Target sequence in this assay (P25774 whole entry): as above

[15] = biological target: T6, Cathepsin K (Homo sapiens, UniProt P43235); test: Reversible competitive inhibition of human cathepsin K using fluorogenic AMC-derived peptide substrate assessed as reduction in residual activity preincubated for 30 mins followed by substrate addition
T6 sequence (P43235 whole entry): T3 sequence (whole entry)
In short: (§3)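 Inhibition constants (Ki) determined at pH 5.5, with reversibility and competitive mode also assessed.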

[16] = biological target: T4, Procathepsin L; test: Reversible competitive inhibition of human cathepsin L using fluorogenic AMC-derived peptide substrate assessed as reduction in residual activity preincubated for 30 mins followed by substrate addition; in short: as §3
Target sequence in this assay (P07711 whole entry): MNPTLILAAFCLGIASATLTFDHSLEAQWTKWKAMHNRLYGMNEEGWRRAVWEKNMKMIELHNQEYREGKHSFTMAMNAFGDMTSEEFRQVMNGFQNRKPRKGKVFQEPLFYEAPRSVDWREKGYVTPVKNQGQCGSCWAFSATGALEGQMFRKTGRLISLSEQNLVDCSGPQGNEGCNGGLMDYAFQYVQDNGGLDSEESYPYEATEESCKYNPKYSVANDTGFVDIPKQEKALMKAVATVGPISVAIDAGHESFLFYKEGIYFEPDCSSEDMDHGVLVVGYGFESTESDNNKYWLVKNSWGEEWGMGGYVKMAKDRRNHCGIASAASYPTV

[17] = biological target: T7, Pro-cathepsin H (Homo sapiens, UniProt P09668); test: Reversible competitive inhibition of human cathepsin H using fluorogenic AMC-derived peptide substrate assessed as reduction in residual activity preincubated for 30 mins followed by substrate addition
T7 sequence (P09668 whole entry): T2 sequence (whole entry)

[18] = biological target: T5, Cathepsin S; test: Inhibition of human cathepsin S using fluorogenic AMC-derived peptide substrate assessed as reduction in residual activity preincubated for 30 mins followed by substrate addition
Target sequence in this assay (P25774 115-331 limits assumed): as the sequence (P25774 115-331 limits assumed) above

[19] = biological target: Cathepsin S (Mus musculus) (UniProt O70370); test: Inhibition of cathepsin S in C57/Bl6 mouse spleen lysate using Z-Val-Leu-Arg-AMC as substrate at 100 uM preincubated for 30 mins followed by substrate addition; assay type: subcellular
[20] = biological target: Cathepsin B (Mus musculus) (UniProt P10605); test: Inhibition of cathepsin B in C57/Bl6 mouse spleen lysate using Z-Arg-Arg-AMC as substrate at 100 uM preincubated for 30 mins followed by substrate addition; assay type: subcellular
Cathepsin B (Mus musculus), sequence (P10605 80-333 limits assumed): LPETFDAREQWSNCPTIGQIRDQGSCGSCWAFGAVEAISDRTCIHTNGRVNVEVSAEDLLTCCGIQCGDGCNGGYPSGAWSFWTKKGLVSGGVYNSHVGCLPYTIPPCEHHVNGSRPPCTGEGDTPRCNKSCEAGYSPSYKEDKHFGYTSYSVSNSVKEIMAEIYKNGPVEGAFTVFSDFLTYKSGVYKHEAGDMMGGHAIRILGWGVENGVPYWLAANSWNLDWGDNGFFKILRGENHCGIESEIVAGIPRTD

[21] = biological target: T3, Cathepsin K (Homo sapiens); test: Inhibition of human cathepsin K […] activity assessed as normalized bradykinin equivalents ratio at 1 uM pre-incubated for 15 mins before bradykinin substrate addition by competitive enzyme immunoassay (reference value: <0.5%); design: scale not given: the % may be the effect or the level left
[22] = biological target: T3, Cathepsin K (Homo sapiens); test: Inhibition of human cathepsin K […] activity assessed as normalized bradykinin equivalents ratio at 1 uM pre-incubated for 15 mins before kallidin substrate addition by competitive enzyme immunoassay (reference value: <0.5%); design: scale not given: the % may be the effect or the level left
[23] = biological target: T6, Cathepsin K; test: Inhibition of human cathepsin K

CSCC[C@H](NC(=O)[C@@H]1CCCN1C(=O)[C@H](Cc1c[nH]cn1)NC(=O)[C@H](Cc1c[nH]c2ccccc12)NC(=O)[C@H](CCCNC(=N)N)NC(=O)CNC(C)=O)C(=O)NCc1cn([C@@H](C)C(=O)N2CCC[C@H]2C(=O)N[C@@H](Cc2c[nH]c3ccccc23)C(=O)N[C@@H](CCC(=O)O)C(=O)N[C@H](C)C(=O)N[C@H](CCCNC(=N)N)C(N)=O)nn1
inhibition [1]: inactive
inhibition [2]: inactive
inhibition [3]: inactive
inhibition [4]: inactive
inhibition [5]: inactive
inhibition [6]: inactive
inhibition [7]: inactive
inhibition [8]: Active
inhibition [9]: Active
inhibition [10]: Active
inhibition [11]: Active
inhibition [12]: inactive
Ki [13]: 15 µM
Ki [14]: 42 µM
Ki [15]: 10 µM
Ki [16]: 30 µM
Ki [17]: Not Active
inhibition [18]: Active

CC(C)C[C@H](NC(=O)[C@@H]1O[C@H]1C(=O)O)C(=O)NCCCCN=C(N)N
inhibition [19]: Active
inhibition [20]: Active
Activity [21]: 100%
Activity [22]: 100%

CC(C)(F)C[C@H](N[C@@H](c1ccc(-c2ccc(S(C)(=O)=O)cc2)cc1)C(F)(F)F)C(=O)NC1(C#N)CC1 [ODANACATIB]
Ki [23]: 0.00018 µM
